Assay results reported in ChEMBL document CHEMBL1126969, “Antipsoriatic anthrones with modulated redox properties. 1. Novel 10-substituted 1,8-dihydroxy-9(10H)-anthracenones as inhibitors of 5-lipoxygenase” (J Med Chem, 1993).

Tests used:
[1] = Deoxyribose-damaging property as a measure of hydroxyl-radical formation (uM test compound)
[2] = Reducing activity against 2,2-diphenyl-1-picrylhydrazyl; assay type: ADME
[3] = Reducing activity against 2,2-diphenyl-1-picrylhydrazyl with an equimolar amount of the test compound; c = Not reactive; assay type: ADME
[4] = (§1) Deoxyribose-damaging property as a measure of hydroxyl-radical formation (uM of malondialdehyde/mmol of deoxyribose released by 75 uM test compound)
Procedure, shortened: (§2)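 2-Deoxy-D-ribose (2 mM) with FeCl3 (0.1 mM) in 30 mM KH2PO4-KOH buffer pH 7.4, compound at 75 μM final (acetonitrile vehicle, fresh stocks), 2 h at 37 °C. TBA/trichloroacetic acid added, heated 100 °C 15 min, acidified, extracted into butanol, A532 read. Calibrated against malondialdehyde standard; expressed as μmol MDA/mmol deoxyribose.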

[5] = molecular target: T1, Arachidonate 5-lipoxygenase (Bos taurus, UniProt Q9BEG3); assay: Inhibitory activity against 5-lipoxygenase (inhibition of 5-HETE and LTB4 biosynthesis) in bovine polymorphonuclear leukocytes (PMNL).; assay type: cell-based
T1 sequence (Q9BEG3 whole entry): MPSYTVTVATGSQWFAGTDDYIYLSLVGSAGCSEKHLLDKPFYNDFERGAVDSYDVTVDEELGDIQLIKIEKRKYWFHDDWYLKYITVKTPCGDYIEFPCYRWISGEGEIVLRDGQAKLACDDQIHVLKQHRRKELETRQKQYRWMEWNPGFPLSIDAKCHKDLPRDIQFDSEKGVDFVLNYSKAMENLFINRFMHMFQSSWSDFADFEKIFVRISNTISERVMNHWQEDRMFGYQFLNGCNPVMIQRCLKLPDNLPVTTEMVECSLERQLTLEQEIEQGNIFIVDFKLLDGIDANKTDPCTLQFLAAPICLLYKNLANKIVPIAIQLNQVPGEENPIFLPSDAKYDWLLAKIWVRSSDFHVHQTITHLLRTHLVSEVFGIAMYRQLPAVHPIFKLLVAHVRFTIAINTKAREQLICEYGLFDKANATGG

[6] = molecular target: T2, Arachidonate 5-lipoxygenase (Bos taurus) (UniProt Q9BEG3); assay: Inhibitory activity against 5-lipoxygenase (inhibition of 5-HETE and LTB4 biosynthesis) in bovine polymorphonuclear leukocytes (PMNL) at 30 uM; assay type: cell-based
T2 sequence (whole entry): T1 sequence (Q9BEG3 whole entry)
Procedure, shortened: (§3)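 Bovine PMNL from EDTA blood, platelets removed, 1×10^7 cells/mL in PBS pH 7.4. Compound (DMSO, 0.4% final) preincubated 15 min at 37 °C, then stimulated with CaCl2 2 mM and A23187 20 μM for 10 min. Stopped with methanol/acetonitrile containing NDGA and PGB2 marker. LTB4 (280 nm) and 5-HETE (232 nm) quantified by RP-HPLC against internal and external standards.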

[7] = molecular target: T2, Arachidonate 5-lipoxygenase (Bos taurus); assay: Inhibitory activity against 5-lipoxygenase (inhibition of 5-HETE and LTB4 biosynthesis) in bovine polymorphonuclear leukocytes (PMNL); assay type: cell-based; details: concentration not given here; procedure, shortened: as §3
[8] = as §1; assay type: ADME; procedure, shortened: as §2

Row | Deoxyribose degradation (uM of MDA mM-1) [1] | kDPPH [2] | IC50 [5] | inhibition [6] | SMILES | also measured
1 | < 0.2 | 10.3 M⁻¹ s⁻¹ |  |  | COc1cc(CCC(=O)C2c3cccc(O)c3C(=O)c3c(O)cccc32)cc(OC)c1OC | 
2 |  | 24.2 M⁻¹ s⁻¹ |  |  | O=C1c2c(O)cccc2Cc2cccc(O)c21 [ANTHRALIN] | 
3 |  |  |  |  | COc1c(OC)c(OC(C)=O)c2cc(Cl)ccc2c1OC(C)=O [LONAPALENE] | kDPPH [3]: Not Active; Deoxyribose degradation (uM of MDA mM-1) [4]: < 0.15
4 | < 0.15 | > 100 M⁻¹ s⁻¹ | 4000 nM |  | O=C1c2c(O)cccc2C(=Cc2ccc(O)cc2)c2cccc(O)c21 | 
5 | 0.36 | 14.7 M⁻¹ s⁻¹ |  |  | O=C1c2c(O)cccc2C(C(=O)Cc2ccc(O)cc2)c2cccc(O)c21 | 
6 | < 0.15 | < 1 M⁻¹ s⁻¹ |  |  | O=C1c2c(O)cccc2C(=CCCc2ccccc2)c2cccc(O)c21 | 
7 | < 0.2 | > 100 M⁻¹ s⁻¹ |  |  | CC(C)(C)c1cc(CC(=O)C2c3cccc(O)c3C(=O)c3c(O)cccc32)cc(C(C)(C)C)c1O | 
8 | < 0.15 | < 1 M⁻¹ s⁻¹ |  | < 10% | COC(=O)c1ccc(C=C2c3cccc(O)c3C(=O)c3c(O)cccc32)cc1 | 
9 | < 0.2 | 10.3 M⁻¹ s⁻¹ |  |  | O=C1c2c(O)cccc2C(C(=O)CCc2ccccc2)c2cccc(O)c21 | 
10 |  | 15.3 M⁻¹ s⁻¹ |  |  | O=C1c2c(O)cccc2C(C(=O)Cc2cc(OCc3ccccc3)c(OCc3ccccc3)c(OCc3ccccc3)c2)c2cccc(O)c21 | Deoxyribose degradation (uM of MDA mM-1) [4]: < 0.2
11 | < 0.2 | 13.3 M⁻¹ s⁻¹ | 600 nM |  | O=C1c2c(O)cccc2C(C(=O)Cc2ccc(OCc3ccccc3)cc2)c2cccc(O)c21 | 
12 | < 0.15 | < 1 M⁻¹ s⁻¹ |  | < 10% | O=C(O)c1ccc(C=C2c3cccc(O)c3C(=O)c3c(O)cccc32)cc1 | 
13 |  | > 100 M⁻¹ s⁻¹ |  |  | CC(Cc1ccc(O)c(O)c1)C(C)Cc1ccc(O)c(O)c1 (configuration not stated) [NORDIHYDROGUAIARETIC ACID] | Deoxyribose degradation (uM of MDA mM-1) [4]: 0.23
14 | < 0.15 | < 1 M⁻¹ s⁻¹ |  | 34% | O=C1c2c(O)cccc2C(=Cc2ccccc2)c2cccc(O)c21 | 
15 | 0.24 | 7 M⁻¹ s⁻¹ | 33000 nM |  | CCCC(=O)C1c2cccc(O)c2C(=O)c2c(O)cccc21 [BUTANTRONE] | 
16 | < 0.15 | < 1 M⁻¹ s⁻¹ |  | 23% | Cc1ccc(C=C2c3cccc(O)c3C(=O)c3c(O)cccc32)cc1 | 
17 |  | > 100 M⁻¹ s⁻¹ |  |  | O=C1c2c(O)cccc2C(C(=O)/C=C/c2ccccc2)c2cccc(O)c21 | Deoxyribose degradation (uM of MDA mM-1) [4]: 1.66
18 | < 0.15 | < 1 M⁻¹ s⁻¹ |  | 0% | O=C1c2c(O)cccc2C(=CCCCCc2ccccc2)c2cccc(O)c21 | 
19 | < 0.15 | < 1 M⁻¹ s⁻¹ |  | 30% | O=C1c2c(O)cccc2C(=CCc2ccccc2)c2cccc(O)c21 | 
20 |  | > 100 M⁻¹ s⁻¹ | 500 nM |  | O=C1c2c(O)cccc2C(=Cc2ccc(O)c(O)c2)c2cccc(O)c21 | Deoxyribose degradation (uM of MDA mM-1) [4]: 0.44
21 | < 0.2 | 63.7 M⁻¹ s⁻¹ |  |  | O=C1c2c(O)cccc2C(C(=O)Cc2ccc([N+](=O)[O-])cc2)c2cccc(O)c21 | 
22 | 2.5 | 7.8 M⁻¹ s⁻¹ | 1000 nM |  | O=C1c2c(O)cccc2C(C(=O)CCc2ccc(O)cc2)c2cccc(O)c21 | 

Row | Deoxyribose degradation (uM of MDA mM-1) [1] | kDPPH [2] | IC50 [5] | inhibition [6] | SMILES | also measured
23 | < 0.2 | 10.1 M⁻¹ s⁻¹ | 2000 nM |  | O=C1c2c(O)cccc2C(C(=O)CCCCc2ccccc2)c2cccc(O)c21 | 
24 | < 0.2 | 16.4 M⁻¹ s⁻¹ |  |  | O=C1c2c(O)cccc2C(C(=O)Cc2ccccc2)c2cccc(O)c21 | 
25 |  | > 100 M⁻¹ s⁻¹ | 11000 nM |  | O=C1c2c(O)cccc2C(C(=O)Cc2ccc(O)c(O)c2)c2cccc(O)c21 | Deoxyribose degradation (uM of MDA mM-1) [4]: 6.26
26 |  | > 100 M⁻¹ s⁻¹ | 3000 nM |  | COc1cccc(/C=C/C(=O)C2c3cccc(O)c3C(=O)c3c(O)cccc32)c1 | 
27 | 1.4 | 7.4 M⁻¹ s⁻¹ | 1000 nM |  | COc1ccc(CCC(=O)C2c3cccc(O)c3C(=O)c3c(O)cccc32)cc1 | 
28 | < 0.15 | < 1 M⁻¹ s⁻¹ |  |  | COc1ccc(CCC=C2c3cccc(O)c3C(=O)c3c(O)cccc32)cc1 | inhibition [7]: 24%
29 | < 0.2 | 10.1 M⁻¹ s⁻¹ | 300 nM |  | O=C1c2c(O)cccc2C(C(=O)CCCc2ccccc2)c2cccc(O)c21 | 
30 |  | > 100 M⁻¹ s⁻¹ | 400 nM |  | O=C1c2c(O)cccc2C(=Cc2cc(O)c(O)c(O)c2)c2cccc(O)c21 | Deoxyribose degradation [8]: 6.03 uM of MDA mM-1
31 |  | > 100 M⁻¹ s⁻¹ |  |  | O=C1c2c(O)cccc2C(C(=O)Cc2cc(O)c(O)c(O)c2)c2cccc(O)c21 | Deoxyribose degradation (uM of MDA mM-1) [4]: 2.99
32 |  | > 100 M⁻¹ s⁻¹ | 6000 nM |  | O=C1c2c(O)cccc2C(C(=O)/C=C/c2ccc([N+](=O)[O-])cc2)c2cccc(O)c21 | Deoxyribose degradation (uM of MDA mM-1) [4]: 0.88
33 | < 0.15 | < 1 M⁻¹ s⁻¹ |  | 21% | O=C1c2c(O)cccc2C(=CCCCc2ccccc2)c2cccc(O)c21 | 
34 | < 0.15 | < 1 M⁻¹ s⁻¹ | 2000 nM |  | O=C1c2c(O)cccc2C(=Cc2ccc([N+](=O)[O-])cc2)c2cccc(O)c21 | 
35 | < 0.15 | < 1 M⁻¹ s⁻¹ |  | 34% | N#Cc1ccc(C=C2c3cccc(O)c3C(=O)c3c(O)cccc32)cc1 | 
36 | < 0.2 | 15 M⁻¹ s⁻¹ |  | 34% | O=C1c2c(O)cccc2C(C(=O)Cc2ccc(OCc3ccccc3)c(OCc3ccccc3)c2)c2cccc(O)c21 | 
37 | < 0.15 | < 1 M⁻¹ s⁻¹ |  | < 10% | COc1ccc(C=C2c3cccc(O)c3C(=O)c3c(O)cccc32)cc1OC | 
38 | < 0.15 | < 1 M⁻¹ s⁻¹ |  | 33% | O=C1c2c(O)cccc2C(=Cc2ccc(C(F)(F)F)cc2)c2cccc(O)c21 | 
39 | < 0.15 | < 1 M⁻¹ s⁻¹ |  | 10% | COc1cc(C=C2c3cccc(O)c3C(=O)c3c(O)cccc32)cc(OC)c1OC | 
40 | < 0.2 | 15.1 M⁻¹ s⁻¹ | 500 nM |  | COc1ccc(CC(=O)C2c3cccc(O)c3C(=O)c3c(O)cccc32)cc1 | 
41 | < 0.15 | < 1 M⁻¹ s⁻¹ |  | < 10% | COc1ccc(C=C2c3cccc(O)c3C(=O)c3c(O)cccc32)cc1 | 
42 | < 0.2 | 8.7 M⁻¹ s⁻¹ | 17000 nM |  | COc1ccc(CCC(=O)C2c3cccc(O)c3C(=O)c3c(O)cccc32)cc1OC | 
43 | < 0.2 | 8.8 M⁻¹ s⁻¹ | 2000 nM |  | O=C1c2c(O)cccc2C(C(=O)CCc2ccc(OCc3ccccc3)cc2)c2cccc(O)c21 | 

Row | SMILES | Deoxyribose degradation (uM of MDA mM-1) [1] | kDPPH [2] | IC50 [5] | inhibition [6] | also measured
44 | CC(=O)Oc1cccc2cc3cccc(OC(C)=O)c3c(OC(C)=O)c12 [TRIACETOXYANTHRENE] |  |  |  | 15% | kDPPH [3]: Not Active; Deoxyribose degradation (uM of MDA mM-1) [4]: < 0.15
